From PubChem BioAssay
ABCG2 block = human ABCG2 inhibition, ABCB1 as counter-screen; inhibition, % at 6.6 µM; 0.1% of 190,000 active; IgMXP3 cells, JC-1 efflux, flow cytometry; AID 1325;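 active = inhibition above 80%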;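 also: 0% = DMSO and 100% = nicardipine control wells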
Target sequence (Q9UNQ0 whole entry, looked up): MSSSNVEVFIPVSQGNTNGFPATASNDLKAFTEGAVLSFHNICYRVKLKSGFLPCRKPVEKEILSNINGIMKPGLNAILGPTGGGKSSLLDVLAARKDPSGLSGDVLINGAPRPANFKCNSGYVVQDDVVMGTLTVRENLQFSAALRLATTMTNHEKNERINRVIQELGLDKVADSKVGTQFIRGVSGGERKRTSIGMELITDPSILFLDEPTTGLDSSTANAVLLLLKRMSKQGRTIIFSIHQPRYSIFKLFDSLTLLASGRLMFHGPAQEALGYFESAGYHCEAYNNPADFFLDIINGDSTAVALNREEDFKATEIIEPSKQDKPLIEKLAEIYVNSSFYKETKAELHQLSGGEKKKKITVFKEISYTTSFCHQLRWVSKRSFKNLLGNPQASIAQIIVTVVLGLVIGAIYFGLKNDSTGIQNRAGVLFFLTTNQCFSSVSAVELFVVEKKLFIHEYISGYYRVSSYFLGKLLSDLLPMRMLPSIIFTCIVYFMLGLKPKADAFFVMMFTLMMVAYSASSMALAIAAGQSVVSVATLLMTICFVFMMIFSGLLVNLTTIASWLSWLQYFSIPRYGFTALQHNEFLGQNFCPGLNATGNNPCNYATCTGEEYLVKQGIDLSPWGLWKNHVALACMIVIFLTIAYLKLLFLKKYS
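material = IgMXP3 (ABCG2) plus far-red-tagged CCRF-Adr (ABCB1) cells | amount = 3 million cells/mL, equal mix of both lines | also added = JC-1 transporter substrate | dosing = one concentration, 6.6 µM final | schedule = 10 min at 25 °C | measured by = flow cytometric JC-1 green MFI at 530 nm | read-out basis = percent efflux inhibition, scaled nicardipine 100% to DMSO 0%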
MEKK2wt PB1 HTS = raises or lowers MEK5 binding to wildtype human MEKK2 PB1 domain; binding response (% of control), % at 10 µM; Q9Y2U5; AID 1531; 1.1% of 290,000 active; bead flow cytometry, Alexa488-MEK5 binding to MEKK2 WT; actives lie on both sides; in the data active = binding response below about 67% or above about 130%
MEKK3 PB1 HTS = modulators (inhibitors or enhancers) of MEK5 binding to human MEKK3 PB1 domain. Q99759. bead-based flow cytometry, Alexa488-MEK5 binding to MEKK3; actives lie on both sides; 0 = blocked by unlabeled MEK5, 100 = vehicle. binding response (% of control), % at 10 µM. 1.4% of 290,000 active;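 active = binding response more than 3 SD above or below the average of its plate-row segment, actives on both sides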;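 also: Alexa488 bead fluorescence after subtracting the streptavidin-only scavenger bead signal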
MEKK2mut PB1 HTS = signal of MEK5 binding to mutant human MEKK2 PB1 domain; bead flow cytometry, Alexa488-MEK5 binding to MEKK2 mutant; percent response, % at 10 µM; 0.35% of 290,000 active; in the data active = percent response above about 24%, passing the limit was not always enough
ABCB1 inh = blocks JC-1 efflux by human ABCB1 transporter; P08183; CCRF-Adr cells, flow cytometry; inhibition, % at 6.6 µM; 0.067% of 190,000 active; AID 1326; in the data active = inhibition above about 40%;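 also: 0% = vehicle and 100% = reference inhibitor; higher value means more JC-1 retained so stronger ABCB1 efflux block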
Efflux pump inh = inhibitors of Candida antifungal efflux pumps expressed in yeast; S. cerevisiae Candida pump triplex, Nile Red efflux; inhibition, % at 10 µM; 0.44% of 330,000 active;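 active = plate passing quality check with inhibition over a set limit, or well fluorescence over plate mean plus 4 SD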;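 also: Nile Red retained in pooled yeast measured as flow cytometry median fluorescence; 0% = buffer negative control and 100% = Enniatin B positive control; higher means more Nile Red kept so more efflux inhibition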
MEKK2wt confirm = raises or lowers MEK5 binding to wildtype human MEKK2, retest; shares compounds with MEKK3 PB1 HTS; bead flow cytometry, Alexa488-MEK5 binding to MEKK2 WT; actives lie on both sides; binding response (% of control), % at 10 µM; 2.4% of 5,900 active; in the data active = binding response below about 16% or above about 210%; inactive = in between
MEKK2mut-MEK5 = signal of MEK5 binding to mutant human MEKK2, retest; shares compounds with MEKK3 PB1 HTS; AID 1893; bead flow cytometry, Alexa488-MEK5 binding to MEKK2 mutant; percent response, % at 10 µM; 2% of 5,900 active; in the data active = percent response mostly above about 71%, no sharp cut-off; inactive = mostly below about 38%;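 also: higher means compound restores mutant binding toward wildtype level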
MEKK3-MEK5 inh = MEKK3-MEK5 PB1 inhibition, single concentration confirmation | shares compounds with MEKK3 PB1 HTS | bead flow cytometry, Alexa488-MEK5 binding to MEKK3; stronger effect = lower value | binding response (% of control), % at 10 µM | 1.8% of 5,900 active | AID 1894;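 active = binding response below 72% of control, or above a set upper limit, though filed actives all read lower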;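 also: 100% = DMSO only wells and 0% = binding blocked by excess unlabeled MEK5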
* = called active by the depositor; [ ] = another dose, or the depositor's remark. Most compounds without a hit are left out; they make up all but 2.5% or so of the library.

For CC(=O)c1cc2c(cc1N/C(=N/S(=O)(=O)c1ccccc1)c1ccc(Cl)cc1)OCO2 the results were ABCG2 block 24.6, MEKK2wt PB1 HTS 102.0, MEKK3 PB1 HTS 129.0*, MEKK2mut PB1 HTS 0.0, ABCB1 inh 5.2, Efflux pump inh 0.1, MEKK2wt confirm 96.0, MEKK2mut-MEK5 -4.0 and MEKK3-MEK5 inh 100.0.
O=C(CSc1ccc(-c2ccccc2)nn1)N1CCN(c2ccccc2)CC1 was read as ABCG2 block 3.6, MEKK2wt PB1 HTS 99.0, MEKK3 PB1 HTS 99.0, MEKK2mut PB1 HTS 9.0, ABCB1 inh 0.4 and Efflux pump inh 0.1.
CCOC(=O)C1CCCN(S(=O)(=O)c2cc3c4c(c2)CCC(=O)N4CCC3)C1 (stereo not drawn) was read as Efflux pump inh 0.1.
Screening CN(CCCOc1ccccc1F)Cc1ccccc1 returned MEKK2wt PB1 HTS 111.0, MEKK3 PB1 HTS 109.0, MEKK2mut PB1 HTS 5.0 and Efflux pump inh -0.1.
Screening CC(=O)c1cccc(N(C(=O)c2cnccn2)C(C(=O)NCc2ccccc2)c2ccco2)c1 (stereo not drawn) returned ABCG2 block 2.0, MEKK2wt PB1 HTS 118.0, MEKK3 PB1 HTS 124.0*, MEKK2mut PB1 HTS 9.0, ABCB1 inh 0.1, Efflux pump inh -0.3, MEKK2wt confirm 100.0, MEKK2mut-MEK5 5.0 and MEKK3-MEK5 inh 97.0.
`Cn1c(Cn2cnc([N+](=O)[O-])n2)nnc1SCC(=O)Nc1ccccc1` gave ABCG2 block 4.7, MEKK2wt PB1 HTS 110.0, MEKK3 PB1 HTS 144.0*, MEKK2mut PB1 HTS 1.0, ABCB1 inh 0.5, Efflux pump inh 0.1, MEKK2wt confirm 106.0, MEKK2mut-MEK5 0.0 and MEKK3-MEK5 inh 105.0.
O=C1/C(=C/c2cccc(F)c2)Oc2cc(O)ccc21 was read as MEKK2wt PB1 HTS 102.0, MEKK3 PB1 HTS 101.0, MEKK2mut PB1 HTS 1.0 and Efflux pump inh 0.2.
For COC(=O)C1=C(C)NC(=O)NC1c1ccc([N+](=O)[O-])o1 (stereo not drawn) the results were ABCG2 block -1.7, MEKK2wt PB1 HTS 98.0, MEKK3 PB1 HTS 98.0, MEKK2mut PB1 HTS 0.0 and Efflux pump inh 0.3.
Screening O=C(NCCCN1CCCC1)c1ccc(Cn2c(=S)[nH]c3ccc(Br)cc3c2=O)cc1 returned ABCG2 block -0.4, MEKK2wt PB1 HTS 144.0*, MEKK3 PB1 HTS 105.0, MEKK2mut PB1 HTS 25.0, ABCB1 inh -0.4, Efflux pump inh -0.1, MEKK2wt confirm 119.0, MEKK2mut-MEK5 7.0 and MEKK3-MEK5 inh 97.0.
For O=C(CCC(=O)N1CCOc2ccc(Cl)cc21)NCCCN1CCN(c2ccccc2F)CC1 the results were MEKK2wt PB1 HTS 114.0, MEKK3 PB1 HTS 103.0, MEKK2mut PB1 HTS 4.0 and Efflux pump inh -0.2.
For CC(=O)/C(=C/N(C)C)Sc1ccc(C)cc1 the results were ABCG2 block 2.8, MEKK2wt PB1 HTS 107.0, MEKK3 PB1 HTS 106.0, MEKK2mut PB1 HTS 6.0, ABCB1 inh 0.5 and Efflux pump inh 0.3.
`CCOC(=O)c1cc2cc([N+](=O)[O-])ccc2oc1=O` gave MEKK2wt PB1 HTS 76.0, MEKK3 PB1 HTS 75.0*[inhibitor], MEKK2mut PB1 HTS -28.0, Efflux pump inh -0.1, MEKK2wt confirm 102.0, MEKK2mut-MEK5 7.0 and MEKK3-MEK5 inh 100.0.
`COc1ccc(CNS(=O)(=O)c2cn(C)c(=O)n(C)c2=O)cc1` gave MEKK2wt PB1 HTS 86.0, MEKK3 PB1 HTS 88.0, MEKK2mut PB1 HTS -1.0 and Efflux pump inh 0.1.
CN(C1CCCCC1)S(=O)(=O)c1ccc(S(=O)(=O)N(CC(=O)Nc2ccccc2)C2CC2)cc1 was read as MEKK2wt PB1 HTS 109.0, MEKK3 PB1 HTS 109.0, MEKK2mut PB1 HTS 3.0 and Efflux pump inh 0.0.
COC(=O)NCC(c1cccnc1)N1CCOCC1 (stereo not drawn) was read as ABCG2 block -1.9, MEKK2wt PB1 HTS 100.0, MEKK3 PB1 HTS 107.0, MEKK2mut PB1 HTS 0.0, ABCB1 inh -0.4 and Efflux pump inh 0.0.
For O=C(c1cc2ccccc2[nH]1)N(Cc1cccnc1)CC1CCCN(C2CCCCC2)C1 (stereo not drawn) the results were MEKK2wt PB1 HTS 121.0, MEKK3 PB1 HTS 100.0, MEKK2mut PB1 HTS 13.0 and Efflux pump inh 0.8.
Fc1ccc(-n2c(-c3cccs3)nc3nc4ccccc4nc32)cc1 was read as ABCG2 block -7.3, MEKK2wt PB1 HTS 100.0, MEKK3 PB1 HTS 134.0*, MEKK2mut PB1 HTS 0.0, ABCB1 inh -0.9, Efflux pump inh 0.3, MEKK2wt confirm 99.0, MEKK2mut-MEK5 0.0 and MEKK3-MEK5 inh 100.0.
For CCOc1cc(/C=N/NC(=O)C(=O)Nc2cc(Cl)ccc2C)ccc1O the results were ABCG2 block 2.8, MEKK2wt PB1 HTS 88.0, MEKK3 PB1 HTS 88.0, MEKK2mut PB1 HTS -4.0, ABCB1 inh 0.2 and Efflux pump inh 0.2.
`Nc1nc(NCc2ccccc2)nc(NCc2ccccc2)c1[N+](=O)[O-]` gave ABCG2 block 18.4, MEKK2wt PB1 HTS 112.0, MEKK3 PB1 HTS 152.0*, MEKK2mut PB1 HTS 1.0, ABCB1 inh 1.0, Efflux pump inh 0.1, MEKK2wt confirm 106.0, MEKK2mut-MEK5 6.0 and MEKK3-MEK5 inh 106.0.
Cc1ccc(SCc2nc3ccccc3n2CC(=O)Nc2ccc(Cl)cc2)cc1 was read as ABCG2 block 15.9, MEKK2wt PB1 HTS 136.0*, MEKK3 PB1 HTS 106.0, MEKK2mut PB1 HTS 26.0*, ABCB1 inh 1.9, Efflux pump inh 0.2, MEKK2wt confirm 121.0, MEKK2mut-MEK5 18.0 and MEKK3-MEK5 inh 111.0.
Screening Cc1cc2[nH]c3c(c[n+](C)c4ccccc34)c2cc1C returned ABCG2 block 1.2, MEKK2wt PB1 HTS 144.0*, MEKK3 PB1 HTS 61.0, MEKK2mut PB1 HTS -2.0, ABCB1 inh -0.2, Efflux pump inh 0.1, MEKK2wt confirm 201.0, MEKK2mut-MEK5 73.0* and MEKK3-MEK5 inh 113.0.
`CC(C)(C)c1ccc(/C=C/C(=O)NC2=NCCS2)cc1` gave ABCG2 block 2.6, MEKK2wt PB1 HTS 105.0, MEKK3 PB1 HTS 101.0, MEKK2mut PB1 HTS 8.0, ABCB1 inh 0.1 and Efflux pump inh 0.1.
Screening CCOc1ccc(S(=O)(=O)N2CCCC(C(=O)NCc3cccnc3)C2)cc1 (stereo not drawn) returned MEKK2wt PB1 HTS 109.0, MEKK3 PB1 HTS 109.0, MEKK2mut PB1 HTS 9.0 and Efflux pump inh -0.1.
